The source of these data is ChEMBL document CHEMBL4196108, “5-Aroylindoles Act as Selective Histone Deacetylase 6 Inhibitors Ameliorating Alzheimer's Disease Phenotypes” (J Med Chem, 2018).

The IC50 is the concentration needed to halve the response being measured. Higher therefore signals weaker potency.

Assay [1] has as its target T1, Protein deacetylase HDAC6 (Mus musculus) (UniProt Q9Z2V5).
T1 sequence (whole entry): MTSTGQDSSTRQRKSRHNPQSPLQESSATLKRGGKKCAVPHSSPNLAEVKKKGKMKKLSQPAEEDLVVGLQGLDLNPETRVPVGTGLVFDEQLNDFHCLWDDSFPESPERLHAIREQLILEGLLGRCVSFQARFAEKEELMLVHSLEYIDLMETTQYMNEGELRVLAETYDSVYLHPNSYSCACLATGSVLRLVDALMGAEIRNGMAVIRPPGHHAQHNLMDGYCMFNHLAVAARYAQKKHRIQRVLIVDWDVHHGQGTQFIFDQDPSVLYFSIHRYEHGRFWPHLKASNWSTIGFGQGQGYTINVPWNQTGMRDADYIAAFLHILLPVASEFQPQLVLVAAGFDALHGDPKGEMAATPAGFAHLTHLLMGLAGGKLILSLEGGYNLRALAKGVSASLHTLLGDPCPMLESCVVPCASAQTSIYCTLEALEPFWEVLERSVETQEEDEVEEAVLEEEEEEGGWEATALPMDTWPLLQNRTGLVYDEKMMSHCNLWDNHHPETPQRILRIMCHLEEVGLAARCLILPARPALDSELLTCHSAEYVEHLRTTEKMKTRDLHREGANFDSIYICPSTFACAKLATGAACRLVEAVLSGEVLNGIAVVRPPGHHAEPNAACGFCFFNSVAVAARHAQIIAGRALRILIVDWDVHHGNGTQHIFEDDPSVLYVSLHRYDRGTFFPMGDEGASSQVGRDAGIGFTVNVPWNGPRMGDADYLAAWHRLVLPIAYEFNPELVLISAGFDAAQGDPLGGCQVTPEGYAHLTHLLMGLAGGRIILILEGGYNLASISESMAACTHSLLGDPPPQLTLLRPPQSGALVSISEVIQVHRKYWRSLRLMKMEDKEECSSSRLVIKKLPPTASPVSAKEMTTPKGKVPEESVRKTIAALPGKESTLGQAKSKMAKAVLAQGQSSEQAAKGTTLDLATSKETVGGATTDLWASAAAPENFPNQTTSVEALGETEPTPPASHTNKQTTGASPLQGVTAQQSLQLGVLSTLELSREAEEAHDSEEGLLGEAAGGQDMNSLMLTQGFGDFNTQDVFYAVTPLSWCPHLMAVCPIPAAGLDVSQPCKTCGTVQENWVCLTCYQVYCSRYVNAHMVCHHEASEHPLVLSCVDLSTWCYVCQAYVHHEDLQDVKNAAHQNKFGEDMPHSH
As to the kind of experiment: Inhibition of HDAC6 in mouse Neuro-2a cells transfected with pCAX FLAG APP and pRK5-EGFP-Tau P301L plasmids assessed as inhibition of Tau P301L mutant phosphorylation at Ser396 residue at 1 uM after 24 hrs by Western blot analysis. The format is cell-based. In outline:
(§1)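 SH-SY5Y or Neuro-2a cells cotransfected 24 h with pCAX APP695 and pRK5-EGFP-Tau P301L, then treated 24 h at 1 µM. 20 µg lysate protein immunoblotted for APP and phospho-tau Ser396/Ser404. Mean ± STD of three independent experiments; Student's t-test.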

The target in assay [2] is T2, Protein deacetylase HDAC6 (Homo sapiens) (UniProt Q9UBN7).
T2 sequence (whole entry): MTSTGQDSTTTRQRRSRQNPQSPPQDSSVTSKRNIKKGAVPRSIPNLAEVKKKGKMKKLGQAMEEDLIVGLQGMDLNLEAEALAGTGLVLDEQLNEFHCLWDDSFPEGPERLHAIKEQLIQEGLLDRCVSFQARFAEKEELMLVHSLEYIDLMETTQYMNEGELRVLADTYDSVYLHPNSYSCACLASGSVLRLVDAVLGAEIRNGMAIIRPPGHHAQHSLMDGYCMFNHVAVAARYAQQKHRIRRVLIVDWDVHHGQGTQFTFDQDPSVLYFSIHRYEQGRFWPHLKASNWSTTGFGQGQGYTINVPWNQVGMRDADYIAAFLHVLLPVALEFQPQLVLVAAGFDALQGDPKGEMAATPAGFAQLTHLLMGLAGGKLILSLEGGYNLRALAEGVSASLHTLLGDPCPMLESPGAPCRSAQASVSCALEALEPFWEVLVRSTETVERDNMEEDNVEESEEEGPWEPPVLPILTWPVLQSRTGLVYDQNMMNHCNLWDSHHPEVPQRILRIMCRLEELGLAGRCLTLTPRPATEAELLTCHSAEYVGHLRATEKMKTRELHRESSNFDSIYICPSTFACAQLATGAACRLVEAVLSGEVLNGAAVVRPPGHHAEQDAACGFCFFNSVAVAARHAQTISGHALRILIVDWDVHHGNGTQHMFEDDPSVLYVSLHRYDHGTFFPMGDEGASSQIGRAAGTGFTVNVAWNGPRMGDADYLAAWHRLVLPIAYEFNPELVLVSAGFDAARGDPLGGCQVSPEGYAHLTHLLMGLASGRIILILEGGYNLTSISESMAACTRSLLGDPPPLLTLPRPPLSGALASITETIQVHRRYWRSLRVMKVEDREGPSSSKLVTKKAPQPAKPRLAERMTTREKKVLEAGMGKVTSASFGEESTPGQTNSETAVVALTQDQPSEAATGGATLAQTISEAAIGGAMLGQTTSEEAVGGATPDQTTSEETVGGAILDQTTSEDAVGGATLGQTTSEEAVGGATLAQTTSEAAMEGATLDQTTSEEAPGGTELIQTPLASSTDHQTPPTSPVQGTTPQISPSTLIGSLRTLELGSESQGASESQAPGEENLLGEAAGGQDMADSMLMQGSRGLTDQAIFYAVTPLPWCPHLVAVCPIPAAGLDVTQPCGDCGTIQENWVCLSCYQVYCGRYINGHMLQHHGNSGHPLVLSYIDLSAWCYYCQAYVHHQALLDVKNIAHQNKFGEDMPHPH
As to the kind of experiment: Inhibition of HDAC6 in human SH-SY5Y cells transfected with pCAX FLAG APP and pRK5-EGFP-Tau P301L plasmids assessed as inhibition of Tau P301L mutant phosphorylation at Ser396 residue at 1 uM after 24 hrs by Western blot analysis. The format is cell-based. In outline:
as §1
(In general: A western blot detects proteins with antibodies after separation by electrophoresis.)

For a further assay, the target named is T3, Histone deacetylase 8 (Homo sapiens, UniProt Q9BY41).
T3 sequence (Q9BY41 whole entry): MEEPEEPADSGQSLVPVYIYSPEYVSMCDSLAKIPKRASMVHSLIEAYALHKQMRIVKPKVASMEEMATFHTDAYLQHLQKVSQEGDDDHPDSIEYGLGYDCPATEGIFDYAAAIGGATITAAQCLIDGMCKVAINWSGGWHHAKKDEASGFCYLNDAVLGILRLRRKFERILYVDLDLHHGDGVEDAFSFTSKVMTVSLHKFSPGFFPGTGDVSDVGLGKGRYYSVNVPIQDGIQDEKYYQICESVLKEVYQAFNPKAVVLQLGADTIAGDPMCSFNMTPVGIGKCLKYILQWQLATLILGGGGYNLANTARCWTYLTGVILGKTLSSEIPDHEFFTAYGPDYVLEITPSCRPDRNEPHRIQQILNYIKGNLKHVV
As to the kind of experiment: Inhibition of human HDAC8 using RHKAcKAc peptide as substrate.

The source made the active and inactive calls. The rule behind the calls is not given here.

In the case of `COc1ccc(C(=O)c2ccc3c(ccn3Cc3ccc(C(=O)NO)cc3)c2)cc1`, the inhibition entry in assay [1] and in assay [2] was “Active” in each case. The same compound came in with an IC50 against Histone deacetylase 8 of 646 nM.

Take `O=C(NO)c1ccc(Cn2ccc3cc(C(=O)c4ccc(Cl)cc4)ccc32)cc1`: the inhibition result in assay [1] and in assay [2] was “Active” each time. The same compound returned an IC50 at Histone deacetylase 8 of 1060 nM.

With `O=C(NO)c1ccc(Cn2ccc3cc(C(=O)c4ccc(F)cc4)ccc32)cc1`, the inhibition result in assay [1] and in assay [2] was “Active” each time. Moreover, at Histone deacetylase 8, the IC50 was found to be 1240 nM.
